Measured values from ChEMBL document CHEMBL4689842, “EUbOPEN Chemogenomics Library wave 1” (2021).

System: Fibroblast
Assay: Multiplex assay against human fibroblast
Type: toxicity, cell-based
Outline: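 Compound was added to live cells that had been stained at seeding with Hoechst33342, BioTracker Green Microtubule Cytoskeleton Dye, MitoTracker Red and Annexin V Alexa Fluor 680, and imaging followed on a CQ1 microscope at 37°C and 5% CO2. CellPathfinder machine-learning gating divided cells into Hoechst high-intensity objects or normal cells, normal cells into healthy, pyknosed or fragmented nuclei, and pyknosed cells into mitotic or apoptotic. Tubulin, mitochondrial-mass and membrane-permeability phenotypes are per cents of healthy-nucleus cells.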

[1] = 12 h, 1 µM, compound concentration 1 uM, replicate 1
[2] = 12 h, 1 µM, compound concentration 1 uM, replicate 2
[3] = 12 h, 10 µM, compound concentration 10 uM, replicate 1
[4] = 12 h, 10 µM, compound concentration 10 uM, replicate 2
[5] = 24 h, 1 µM, compound concentration 1 uM, replicate 1
[6] = 24 h, 1 µM, compound concentration 1 uM, replicate 2
[7] = 24 h, 10 µM, compound concentration 10 uM, replicate 1
[8] = 24 h, 10 µM, compound concentration 10 uM, replicate 2

In the case of `COc1ccc(-c2ccc3c(N4CCOCC4)nc(N4C[C@@H](C)O[C@@H](C)C4)nc3n2)cc1CO` [Ku-0063794], the “Population Apoptotic (%)” value [1] was 72%, the “Population Fragmented Nuclei (%)” value [1] was 30% and the “Population Healthy Nuclei (%)” value [1] was 52%. The “Population Hoechst High Intensity Objects (%)” value [1] was 16%, the “Population Membrane Permeable-Phenotype (%)” value [1] was 5% and the “Population Mitochondria Different-Phenotype (%)” value [1] was 1%. The “Population Mitotic Cells (%)” value [1] was 27%, the “Population Normal (%)” value [1] was 83% and the “Population Pyknosed Nuclei (%)” value [1] was 16%. For the same compound, the “Population Tubulin-Different-Phenotype (%)” value [1] was 3%, the “Total Cell Count” value [1] was 281 and the “Population Apoptotic (%)” value [2] was 33%. The “Population Fragmented Nuclei (%)” value [2] was 61%, the “Population Healthy Nuclei (%)” value [2] was 30% and the “Population Hoechst High Intensity Objects (%)” value [2] was 35%. The “Population Membrane Permeable-Phenotype (%)” value [2] was 17%, the “Population Mitochondria Different-Phenotype (%)” value [2] was 13% and the “Population Mitotic Cells (%)” value [2] was 66%. For the same compound, the “Population Normal (%)” value [2] was 64%, the “Population Pyknosed Nuclei (%)” value [2] was 8% and the “Population Tubulin-Different-Phenotype (%)” value [2] was 17%. The “Total Cell Count” value [2] was 116, the “Population Apoptotic (%)” value [3] was 77% and the “Population Fragmented Nuclei (%)” value [3] was 72%. The “Population Healthy Nuclei (%)” value [3] was 20%, the “Population Hoechst High Intensity Objects (%)” value [3] was 63% and the “Population Membrane Permeable-Phenotype (%)” value [3] was 14%. The “Population Mitochondria Different-Phenotype (%)” value [3] was 3%, the “Population Mitotic Cells (%)” value [3] was 22% and the “Population Normal (%)” value [3] was 36%. The “Population Pyknosed Nuclei (%)” value [3] was 6%, the “Population Tubulin-Different-Phenotype (%)” value [3] was 7% and the “Total Cell Count” value [3] was 736. For the same compound, the “Population Apoptotic (%)” value [4] was 0%, the “Population Fragmented Nuclei (%)” value [4] was 82% and the “Population Healthy Nuclei (%)” value [4] was 17%. The “Population Hoechst High Intensity Objects (%)” value [4] was 66%, the “Population Membrane Permeable-Phenotype (%)” value [4] was 42% and the “Population Mitochondria Different-Phenotype (%)” value [4] was 42%. The “Population Mitotic Cells (%)” value [4] was 0%, the “Population Normal (%)” value [4] was 33% and the “Population Pyknosed Nuclei (%)” value [4] was 0%. The “Population Tubulin-Different-Phenotype (%)” value [4] was 28%, the “Total Cell Count” value [4] was 244 and the “Population Apoptotic (%)” value [5] was 67%. The “Population Fragmented Nuclei (%)” value [5] was 33%, the “Population Healthy Nuclei (%)” value [5] was 54% and the “Population Hoechst High Intensity Objects (%)” value [5] was 18%. The “Population Membrane Permeable-Phenotype (%)” value [5] was 7%, the “Population Mitochondria Different-Phenotype (%)” value [5] was 2% and the “Population Mitotic Cells (%)” value [5] was 32%. For the same compound, the “Population Normal (%)” value [5] was 81%, the “Population Pyknosed Nuclei (%)” value [5] was 11% and the “Population Tubulin-Different-Phenotype (%)” value [5] was 3%. For the same compound, the “Total Cell Count” value [5] was 290, the “Population Apoptotic (%)” value [6] was 80% and the “Population Fragmented Nuclei (%)” value [6] was 65%. For the same compound, the “Population Healthy Nuclei (%)” value [6] was 28%, the “Population Hoechst High Intensity Objects (%)” value [6] was 25% and the “Population Membrane Permeable-Phenotype (%)” value [6] was 9%. For the same compound, the “Population Mitochondria Different-Phenotype (%)” value [6] was 13%, the “Population Mitotic Cells (%)” value [6] was 20% and the “Population Normal (%)” value [6] was 74%. The “Population Pyknosed Nuclei (%)” value [6] was 6%, the “Population Tubulin-Different-Phenotype (%)” value [6] was 13% and the “Total Cell Count” value [6] was 105. The “Population Apoptotic (%)” value [7] was 59%, the “Population Fragmented Nuclei (%)” value [7] was 72% and the “Population Healthy Nuclei (%)” value [7] was 21%. The “Population Hoechst High Intensity Objects (%)” value [7] was 58%, the “Population Membrane Permeable-Phenotype (%)” value [7] was 10% and the “Population Mitochondria Different-Phenotype (%)” value [7] was 0%. The “Population Mitotic Cells (%)” value [7] was 40%, the “Population Normal (%)” value [7] was 41% and the “Population Pyknosed Nuclei (%)” value [7] was 6%. For the same compound, the “Population Tubulin-Different-Phenotype (%)” value [7] was 7%, the “Total Cell Count” value [7] was 790 and the “Population Apoptotic (%)” value [8] was 100%. The “Population Fragmented Nuclei (%)” value [8] was 78%, the “Population Healthy Nuclei (%)” value [8] was 20% and the “Population Hoechst High Intensity Objects (%)” value [8] was 70%. For the same compound, the “Population Membrane Permeable-Phenotype (%)” value [8] was 28%, the “Population Mitochondria Different-Phenotype (%)” value [8] was 21% and the “Population Mitotic Cells (%)” value [8] was 0%. The “Population Normal (%)” value [8] was 29%, the “Population Pyknosed Nuclei (%)” value [8] was 1% and the “Population Tubulin-Different-Phenotype (%)” value [8] was 21%. For the same compound, the “Total Cell Count” value [8] was 241.
